Active and inactive are the calls of the source. The rule behind the calls is not given here.
Tests used:
[1] = Acute toxicity in ip dosed white mouse; type: organism-based; details: in vivo
Procedure, shortened: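 White male mice, 23-25 g, dosed intraperitoneally with compound dissolved in 0.9% NaCl saline plus 1-2 drops Polysorbate 80 (Tween-80). Solutions prepared immediately before use. Doses ranged 100-1000 mg/kg, testing 4 or 5 doses with 6 animals per dose. LD50 derived by the Litchfield-Wilcoxon method.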

[2] = test system: Trypanosoma brucei brucei; experiment: Antitrypanosomal activity against bloodstream form of Trypanosoma brucei brucei strain 90-13 assessed as inhibition of parasite growth at 1 ug/ml after 72 hrs by resazurin reduction test; type: functional; details: strain 90-13, 72 h
Procedure, shortened: (§1)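 Trypanosoma brucei brucei 90-13 bloodstream forms, grown in HMI9 with 10% FCS at 37 °C under 5% CO2. Log-phase parasites were seeded at 10^5 cells/mL with or without inhibitor, with stocks prepared in DMSO. After 72 h, resazurin was added and fluorescence was read at 530/590 nm after a further 4 h. Percent growth inhibition was calculated versus drug-free parasites, with DMSO as control.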

[3] = test system: Trypanosoma brucei brucei; experiment: Antitrypanosomal activity against bloodstream form of Trypanosoma brucei brucei strain 90-13 assessed as inhibition of parasite growth at 10 ug/ml after 72 hrs by resazurin reduction test; type: functional; details: strain 90-13, 72 h; procedure, shortened: as §1
NCI-H23 = experiment: Growth inhibition of human NCI-H23 cells after 48 hrs by SRB assay; type: functional
Procedure, shortened: (§2)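 NCI five-dose assay against the ~60-cell-line panel (nine cancer types). Tenfold dilutions from 10−4 to 10−8 M were used with continuous 48-h exposure and SRB absorbance readout. Percent growth was computed from time-zero, control and treated absorbances. GI50 is the concentration giving 50% lower net protein increase than controls. Values not reached are reported as beyond the tested range.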

U-251 = experiment: Growth inhibition of human U251 cells after 48 hrs by SRB assay; type: functional
Procedure, shortened: (§3)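 NCI ~60-cell-line five-dose screen. Cells were preincubated 24-48 h, then given compound at 10-fold dilutions from 10^-4 to 10^-8 M with 48 h continuous exposure. SRB protein stain was read by absorbance at time zero, in untreated control and with drug. GI50 was derived from [(Ti-Tz)/(C-Tz)]x100=50, TGI from Ti=Tz, and LC50 from [(Ti-Tz)/Tz]x100=-50.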

SR = experiment: Growth inhibition of human SR cells after 48 hrs by SRB assay; type: functional; procedure, shortened: as §3
SF-295 = experiment: Growth inhibition of human SF295 cells after 48 hrs by SRB assay; type: functional; procedure, shortened: as §2
CCRF-CEM = experiment: Growth inhibition of human CCRF-CEM cells after 48 hrs by SRB assay; type: functional; procedure, shortened: as §2
OVCAR-8 = experiment: Growth inhibition of human OVCAR8 cells after 48 hrs by SRB assay; type: functional; procedure, shortened: as §2
786-0 [4] = experiment: Growth inhibition of human 786-0 cells after 48 hrs by SRB assay; type: functional; procedure, shortened: as §2
MDA-MB-231 = experiment: Growth inhibition of human MDA-MB-231/ATCC cells after 48 hrs by SRB assay; type: functional; procedure, shortened: as §2
UACC-62 = experiment: Growth inhibition of human UACC62 cells after 48 hrs by SRB assay; type: functional; procedure, shortened: as §3
A549 = experiment: Growth inhibition of human A549/ATCC cells after 48 hrs by SRB assay; type: functional; procedure, shortened: as §2
786-0 [5] = experiment: Growth inhibition of human 786-O cells after 48 hrs by SRB assay; type: functional; procedure, shortened: as §2
RPMI18226 = experiment: Growth inhibition of human […] cells after 48 hrs by SRB assay; type: functional; procedure, shortened: as §2
RXF 393 = experiment: Growth inhibition of human RXF393 cells after 48 hrs by SRB assay; type: functional; procedure, shortened: as §2
NCI-H322M = experiment: Growth inhibition of human NCI-H322M cells after 48 hrs by SRB assay; type: functional; procedure, shortened: as §2
EKVX = experiment: Growth inhibition of human EKVX cells after 48 hrs by SRB assay; type: functional; procedure, shortened: as §2
OVCAR-3 = experiment: Growth inhibition of human OVCAR3 cells after 48 hrs by SRB assay; type: functional; procedure, shortened: as §2
OVCAR-4 = experiment: Growth inhibition of human OVCAR4 cells after 48 hrs by SRB assay; type: functional; procedure, shortened: as §2
OVCAR-5 = experiment: Growth inhibition of human OVCAR5 cells after 48 hrs by SRB assay; type: functional; procedure, shortened: as §2
SK-MEL-5 = experiment: Growth inhibition of human SK-MEL-5 cells after 48 hrs by SRB assay; type: functional; procedure, shortened: as §2
M14 = experiment: Growth inhibition of human M14 cells after 48 hrs by SRB assay; type: functional; procedure, shortened: as §2
HOP-92 = experiment: Growth inhibition of human HOP92 cells after 48 hrs by SRB assay; type: functional; procedure, shortened: as §2
UACC-257 = experiment: Growth inhibition of human UACC257 cells after 48 hrs by SRB assay; type: functional; procedure, shortened: as §3
HCC 2998 = experiment: Growth inhibition of human HCC2998 cells after 48 hrs by SRB assay; type: functional; procedure, shortened: as §2
PC-3 = experiment: Growth inhibition of human PC3 cells after 48 hrs by SRB assay; type: functional; procedure, shortened: as §2
Malme-3M = experiment: Growth inhibition of human MALME-3M cells after 48 hrs by SRB assay; type: functional; procedure, shortened: as §2
HOP69 = experiment: Growth inhibition of human […] cells after 48 hrs by SRB assay; type: functional; procedure, shortened: as §2
NCI-H522 = experiment: Growth inhibition of human NCI-H522 cells after 48 hrs by SRB assay; type: functional; procedure, shortened: as §2
UO-31 = experiment: Growth inhibition of human UO31 cells after 48 hrs by SRB assay; type: functional; procedure, shortened: as §3
MDA-MB-435 = experiment: Growth inhibition of human MDA-MB-435 cells after 48 hrs by SRB assay; type: functional; procedure, shortened: as §2
LOX IMVI = experiment: Growth inhibition of human LOXIMVI cells after 48 hrs by SRB assay; type: functional; procedure, shortened: as §2
SF-539 = experiment: Growth inhibition of human SF539 cells after 48 hrs by SRB assay; type: functional; procedure, shortened: as §2
NCI/ADR-RES = experiment: Growth inhibition of human NCI/ADR-RES cells after 48 hrs by SRB assay; type: functional; procedure, shortened: as §2
HCT-116 = experiment: Growth inhibition of human HCT116 cells after 48 hrs by SRB assay; type: functional; procedure, shortened: as §2
KM12 = experiment: Growth inhibition of human KM12 cells after 48 hrs by SRB assay; type: functional; procedure, shortened: as §2
BT-549 = experiment: Growth inhibition of human BT549 cells after 48 hrs by SRB assay; type: functional; procedure, shortened: as §2
NCI-H460 [6] = experiment: Growth inhibition of human NCI-H460 cells after 48 hrs by SRB assay; type: functional; procedure, shortened: as §2
HOP-62 = experiment: Growth inhibition of human HOP62 cells after 48 hrs by SRB assay; type: functional; procedure, shortened: as §2
CAKI-1 = experiment: Growth inhibition of human CAKI-1 cells after 48 hrs by SRB assay; type: functional; procedure, shortened: as §2
Hs-578T = experiment: Growth inhibition of human Hs 578T cells after 48 hrs by SRB assay; type: functional; procedure, shortened: as §2
SNB-75 = experiment: Growth inhibition of human SNB75 cells after 48 hrs by SRB assay; type: functional; procedure, shortened: as §2
TK-10 = experiment: Growth inhibition of human TK10 cells after 48 hrs by SRB assay; type: functional; procedure, shortened: as §3
ACHN = experiment: Growth inhibition of human ACHN cells after 48 hrs by SRB assay; type: functional; procedure, shortened: as §2
MOLT-4 = experiment: Growth inhibition of human MOLT4 cells after 48 hrs by SRB assay; type: functional; procedure, shortened: as §2
SNB- = experiment: Growth inhibition of human SNB cells after 48 hrs by SRB assay; type: functional; procedure, shortened: as §2
SF-268 = experiment: Anticancer activity against human SF268 cells assessed as cell growth at 100 uM after 48 hrs by SRB assay; type: functional; details: SF-268, 48 h, read-out: Activity
Procedure, shortened: (§4)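 NCI one-dose primary screen on a three-line panel (breast MCF7, lung NCI-H460, CNS SF-268). Cells were inoculated and preincubated 24–48 h, then exposed to a single concentration of 10−4 M for 48 h. The endpoint was sulforhodamine B protein staining, and results are expressed as percent growth relative to untreated control cells. Negative values denote cytotoxicity.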

MCF7 = experiment: Anticancer activity against human MCF7 cells assessed as cell growth at 100 uM after 48 hrs by SRB assay; type: functional; details: MCF7, 48 h, read-out: Activity; procedure, shortened: as §4
NCI-H460 [7] = experiment: Anticancer activity against human NCI-H460 cells assessed as cell growth at 100 uM after 48 hrs by SRB assay; type: functional; details: NCI-H460, 48 h, read-out: Activity; procedure, shortened: as §4

O=C(Nc1cccc2ccccc12)c1cc2ccccc2c(=O)s1
LD50 [1]: 410 mg/kg | inhibition at 1 µg/mL [2]: 60.8% | inhibition at 10 µg/mL [3]: > 50%

O=C(Nc1nc(-c2ccccc2)cs1)c1cc2ccccc2c(=O)s1
pGI50 (NCI-H23): inactive | pTGI (NCI-H23): inactive | pGI50 (U-251): inactive | pTGI (U-251): inactive | pGI50 (SR): inactive | pTGI (SR): inactive | pGI50 (SF-295): inactive | pTGI (SF-295): inactive | pGI50 (CCRF-CEM): inactive | pTGI (CCRF-CEM): inactive | pGI50 (OVCAR-8): inactive | pTGI (OVCAR-8): inactive | pGI50 (786-0 [4]): inactive | pTGI (786-0 [4]): inactive | pGI50 (MDA-MB-231): inactive | pTGI (MDA-MB-231): inactive | pGI50 (UACC-62): inactive | pTGI (UACC-62): inactive | pGI50 (A549): inactive | pTGI (A549): inactive | pGI50 (786-0 [5]): inactive | pTGI (786-0 [5]): inactive | pGI50 (RPMI18226): inactive | pTGI (RPMI18226): inactive | pGI50 (RXF 393): inactive | pTGI (RXF 393): inactive | pGI50 (NCI-H322M): inactive | pTGI (NCI-H322M): inactive | pGI50 (EKVX): inactive | pTGI (EKVX): inactive | pGI50 (OVCAR-3): inactive | pTGI (OVCAR-3): inactive | pGI50 (OVCAR-4): inactive | pTGI (OVCAR-4): inactive | pGI50 (OVCAR-5): inactive | pTGI (OVCAR-5): inactive | pGI50 (SK-MEL-5): inactive | pTGI (SK-MEL-5): inactive | pGI50 (M14): inactive | pTGI (M14): inactive | pGI50 (HOP-92): inactive | pTGI (HOP-92): inactive | pGI50 (UACC-257): inactive | pTGI (UACC-257): inactive | pGI50 (HCC 2998): inactive | pTGI (HCC 2998): inactive | pGI50 (PC-3): inactive | pTGI (PC-3): inactive | pGI50 (Malme-3M): inactive | pTGI (Malme-3M): inactive | pGI50 (HOP69): inactive | pTGI (HOP69): inactive | inhibition at 1 µg/mL [2]: 44.2% | pGI50 (NCI-H522): inactive | pTGI (NCI-H522): inactive | pGI50 (UO-31): inactive | pTGI (UO-31): inactive | pGI50 (MDA-MB-435): inactive | pTGI (MDA-MB-435): inactive | inhibition at 10 µg/mL [3]: 7.36% | pGI50 (LOX IMVI): inactive | pTGI (LOX IMVI): inactive | pGI50 (SF-539): inactive | pTGI (SF-539): inactive | pGI50 (NCI/ADR-RES): inactive | pTGI (NCI/ADR-RES): inactive | pGI50 (HCT-116): inactive | pTGI (HCT-116): inactive | pGI50 (KM12): inactive | pTGI (KM12): inactive | pGI50 (BT-549): inactive | pTGI (BT-549): inactive | pGI50 (NCI-H460 [6]): inactive | pTGI (NCI-H460 [6]): inactive | pGI50 (HOP-62): inactive | pTGI (HOP-62): inactive | pGI50 (CAKI-1): inactive | pTGI (CAKI-1): inactive | pGI50 (Hs-578T): inactive | pTGI (Hs-578T): inactive | pGI50 (SNB-75): inactive | pTGI (SNB-75): inactive | pGI50 (TK-10): inactive | pTGI (TK-10): inactive | pGI50 (ACHN): inactive | pTGI (ACHN): inactive | pGI50 (MOLT-4): inactive | pTGI (MOLT-4): inactive | pGI50 (SNB-): inactive | pTGI (SNB-): inactive

COc1ccc2cc(C(=O)Nc3ccc(S(N)(=O)=O)cc3)sc(=O)c2c1OC
growth at 100 µM (SF-268): 74% | LD50 [1]: 870 mg/kg | growth at 100 µM (MCF7): 72% | inhibition at 1 µg/mL [2]: 59.8% | growth at 100 µM (NCI-H460 [7]): 97% | inhibition at 10 µg/mL [3]: > 50%

Reference: ChEMBL document CHEMBL3124905, “Isothiocoumarin-3-carboxylic acid derivatives: synthesis, anticancer and antitrypanosomal activity evaluation” (Eur J Med Chem, 2014)
